Each structure is given as a SMILES string. The source made the active and inactive calls. Where only a bound is given, the exact number is not on record here.

As usually defined, the EC50 is the concentration needed to bring the measured effect to its halfway point. A word on the Tmax: it is the time at which the peak concentration occurs. Broadly, the AUC(0-inf) is total exposure, with the tail of the curve extrapolated. The Cmax is the maximum level reached in the sampled fluid or tissue. As a reminder, the half-life is the time needed for the level to fall by half in the phase considered.

For series [1], the target named is Hydroxycarboxylic acid receptor 1 (Homo sapiens, UniProt Q9BXC0). Put plainly: Agonist activity at human recombinant GPR81 transfected in african green monkey COS-7 cells after 20 mins by [35S]GTPgammaS binding assay. In kind it is functional, cell-based. The method, boiled down: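 hGPR81 agonism measured by GTPγS binding, run as in an earlier cited report; EC50 values are the mean of at least two determinations with standard deviation.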
Sequence of Hydroxycarboxylic acid receptor 1 (Homo sapiens, UniProt Q9BXC0) (Q9BXC0 whole entry): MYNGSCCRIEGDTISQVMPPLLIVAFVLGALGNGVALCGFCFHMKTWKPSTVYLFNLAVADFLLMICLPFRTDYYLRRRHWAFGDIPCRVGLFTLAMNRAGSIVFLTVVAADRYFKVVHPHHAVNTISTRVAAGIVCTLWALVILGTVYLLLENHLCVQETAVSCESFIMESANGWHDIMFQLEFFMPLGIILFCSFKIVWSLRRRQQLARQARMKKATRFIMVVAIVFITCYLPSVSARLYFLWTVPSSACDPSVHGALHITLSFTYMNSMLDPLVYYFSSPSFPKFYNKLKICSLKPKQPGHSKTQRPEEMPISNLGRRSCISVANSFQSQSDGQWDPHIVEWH
For orientation: Binding of GTPγS marks nucleotide exchange on a G protein.

Series [2] has as its target G-protein coupled receptor 81 (Macaca mulatta, UniProt B9UM29). In words: Agonist activity at monkey GPR81. In kind it is functional.
The target in series [3] is G-protein coupled receptor 81 (Canis lupus familiaris, UniProt B9UM26). In words: Agonist activity at dog GPR81. In kind it is functional.
Sequence of G-protein coupled receptor 81 (Canis lupus familiaris, UniProt B9UM26) (B9UM26 whole entry): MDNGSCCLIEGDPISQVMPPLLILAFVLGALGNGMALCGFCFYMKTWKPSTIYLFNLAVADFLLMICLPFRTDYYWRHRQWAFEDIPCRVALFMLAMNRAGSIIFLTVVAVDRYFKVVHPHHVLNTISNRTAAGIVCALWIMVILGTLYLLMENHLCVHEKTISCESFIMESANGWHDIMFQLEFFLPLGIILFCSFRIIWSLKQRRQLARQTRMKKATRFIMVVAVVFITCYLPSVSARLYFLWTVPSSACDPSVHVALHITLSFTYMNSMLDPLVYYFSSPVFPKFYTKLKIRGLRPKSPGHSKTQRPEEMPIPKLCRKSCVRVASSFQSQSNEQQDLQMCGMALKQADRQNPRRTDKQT
Series [4] concerns the target T1, Protein Gpr81 (Rattus norvegicus, UniProt G3V906).
T1 sequence (G3V906 whole entry): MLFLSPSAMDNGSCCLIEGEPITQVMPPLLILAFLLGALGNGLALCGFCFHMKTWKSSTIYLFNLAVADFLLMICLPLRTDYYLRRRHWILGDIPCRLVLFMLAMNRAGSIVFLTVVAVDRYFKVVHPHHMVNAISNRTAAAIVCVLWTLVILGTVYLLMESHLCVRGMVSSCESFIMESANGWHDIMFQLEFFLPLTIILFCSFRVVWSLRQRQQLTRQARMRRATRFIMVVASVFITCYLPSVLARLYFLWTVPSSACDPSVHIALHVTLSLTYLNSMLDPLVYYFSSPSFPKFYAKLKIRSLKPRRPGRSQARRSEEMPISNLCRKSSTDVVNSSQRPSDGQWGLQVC
Put plainly: Agonist activity at rat GPR81. In kind it is functional.

In series [5] the target is T2, Hydroxycarboxylic acid receptor 1 (Mus musculus, UniProt Q8C131).
T2 sequence (Q8C131 whole entry): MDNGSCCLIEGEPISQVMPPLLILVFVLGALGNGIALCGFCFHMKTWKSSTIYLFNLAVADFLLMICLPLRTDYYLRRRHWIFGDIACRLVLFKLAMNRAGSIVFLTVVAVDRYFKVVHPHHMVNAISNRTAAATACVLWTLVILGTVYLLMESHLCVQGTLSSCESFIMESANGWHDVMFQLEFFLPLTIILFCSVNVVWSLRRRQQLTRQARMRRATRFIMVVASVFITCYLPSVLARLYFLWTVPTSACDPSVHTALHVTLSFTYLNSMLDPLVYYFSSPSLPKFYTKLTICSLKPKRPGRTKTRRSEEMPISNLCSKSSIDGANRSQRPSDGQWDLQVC
Put plainly: Agonist activity at mouse GPR81. In kind it is functional.

The nature of series [6]: Agonist activity at hamster GPR81. It is filed as functional, Cricetinae.
Series [7] is described as follows: Tmax in C57B16/J mouse at 30 mg/kg, po. It is filed as ADME, organism-based. Set-up: dose 30 mg/kg, route oral. The settings on record: in vivo. The method, boiled down:
(§1)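 Mice received single oral doses of 30 or 100 mg/kg. Exposure was followed over time to derive tmax, AUCinf, Cmax (ng/mL, converted to μM) and t1/2.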

Series [8] can be described thus: Tmax in C57B16/J mouse at 100 mg/kg, po. It is filed as ADME, organism-based. Set-up: dose 100 mg/kg, route oral. The settings on record: in vivo. The method, boiled down: as §1
The nature of series [9]: AUC (0 to infinity) in C57B16/J mouse at 30 mg/kg, po. It is filed as ADME, organism-based. Set-up: dose 30 mg/kg, route oral, time infinity. The following applies: plasma. The method, boiled down: as §1
The nature of series [10]: AUC (0 to infinity) in C57B16/J mouse at 100 mg/kg, po. Set-up: time infinity, dose 100 mg/kg, route oral. In kind it is ADME, organism-based. The settings on record: plasma. A digest of the protocol:
as §1

Series [11] is described as follows: Cmax in C57B16/J mouse at 30 mg/kg, po. Set-up: dose 30 mg/kg, route oral. It is filed as ADME, organism-based. The settings on record: in vivo. The method, boiled down:
as §1

Series [12] in a line: Cmax in C57B16/J mouse at 100 mg/kg, po. It is filed as ADME, organism-based. Set-up: dose 100 mg/kg, route oral. The settings on record: in vivo. A digest of the protocol: as §1
The nature of series [13]: Half life in C57B16/J mouse at 30 mg/kg, po. Set-up: dose 30 mg/kg, route oral. In kind it is ADME, organism-based. The following applies: in vivo. A digest of the protocol:
as §1

Series [14] is described as follows: Half life in C57B16/J mouse at 100 mg/kg, po. Set-up: dose 100 mg/kg, route oral. In kind it is ADME, organism-based. The following applies: in vivo. The method, boiled down:
as §1

Series [15] has as its system Mus musculus. Put plainly: Antilipolytic activity in DIO C57B16/J mouse assessed as reduction in nonesterified free fatty acid cholesterol level at 30 mg/kg, po after 30 mins by enzymatic assay. In kind it is functional, organism-based. Set-up: dose 30 mg/kg. The method, boiled down:
(§2)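 Acute oral dosing at 30, 100 or 300 mg/kg in C57Bl6/J mice fed high-fat chow for 10 weeks (DIO) and fasted overnight. Nonesterified free fatty acid cholesterol (NEFAc) served as the lipolysis marker. Niacin 30 was a reference arm, and groups were compared with vehicle (P < 0.05, P < 0.01).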

Series [16] has as its system Mus musculus. In words: Antilipolytic activity in DIO C57B16/J mouse assessed as reduction in nonesterified free fatty acid cholesterol level at 100 mg/kg, po after 30 mins by enzymatic assay. It is filed as functional, organism-based. Set-up: dose 100 mg/kg. The method, boiled down:
as §2

Series [17] has as its system Mus musculus. Put plainly: Antilipolytic activity in DIO C57B16/J mouse assessed as reduction in nonesterified free fatty acid cholesterol level at 300 mg/kg, po after 30 mins by enzymatic assay. It is filed as functional, organism-based. Set-up: dose 300 mg/kg. A digest of the protocol: as §2

Sequence of G-protein coupled receptor 81 (Macaca mulatta, UniProt B9UM29) (B9UM29 whole entry): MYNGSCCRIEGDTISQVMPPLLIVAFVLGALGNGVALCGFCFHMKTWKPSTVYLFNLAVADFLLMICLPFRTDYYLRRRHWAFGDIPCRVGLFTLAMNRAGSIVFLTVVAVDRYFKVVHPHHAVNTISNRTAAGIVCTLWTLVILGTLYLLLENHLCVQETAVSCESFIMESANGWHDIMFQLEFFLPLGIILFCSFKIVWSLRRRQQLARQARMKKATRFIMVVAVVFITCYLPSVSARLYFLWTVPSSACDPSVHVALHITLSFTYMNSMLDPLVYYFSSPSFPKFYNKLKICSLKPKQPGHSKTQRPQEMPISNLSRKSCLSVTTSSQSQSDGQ

Consider `OB(O)c1cccc(O)c1`, for which the EC50 in [1] was above 1000 µM.

As to `O=C(O)c1cc(O)cc(Br)c1`, the EC50 in [1] is 129 µM.

In the case of `CC(C)(C)c1cc(O)cc(C(=O)O)c1`, the EC50 in [1] was above 1000 µM.

For the molecule `O=C(O)c1cc(O)cc(F)c1`, in series [1], the EC50 stood at 38 µM.

`O=C(O)c1cc(O)cc(C(F)(F)F)c1`: the EC50 in series [1] is above 1000 µM.

As to `O=C(O)c1cc(O)cc(Cl)c1`, the EC50 in series [1] worked out at 16 µM; in [2], 17 µM; in series [3] it was 67 µM; in [4], 7 µM; in series [5], 22 µM; in series [6], 27 µM. Besides, the time of peak concentration (Tmax) in [7] and in [8] was 30 min throughout. The figures for the area under the curve AUC(0-inf) in series [9] and in series [10] were 9360 ng·h/mL and 51300 ng·h/mL, respectively. For the same molecule, the highest concentration (Cmax) was found to be 67.2 µM in series [11] and 342 µM in [12]. Besides, the half-life is 88.2 min in [13] and 66 min in series [14]. The result in [15], in series [16] and in series [17] was Active.

On to `O=C(O)c1cc(O)cc(-c2ccccc2)c1`, for which the concentration for a half-maximal effect (EC50) in [1] is above 1000 µM.

Consider `O=P(O)(O)c1cc(O)cc(O)c1`, for which the EC50 in series [1] was above 1000 µM.

Take `N#Cc1cc(O)cc(C(=O)O)c1`: the EC50 in series [1] is above 1000 µM.

Take `O=C(O)c1cccnc1`: the outcome in [15] was Active.

In the case of `Cc1cc(O)cc(C(=O)O)c1`, the EC50 in [1] amounted to 42 µM.

As for `COc1cc(O)cc(C(=O)O)c1`, in [1], the concentration giving a half-maximal response (EC50) is above 1000 µM.

Consider `O=C(O)c1cc(O)c[n+]([O-])c1`, for which the half-maximal effective concentration (EC50) in series [1] is above 1000 µM.

Consider `Oc1cc(O)cc(-c2nnn[nH]2)c1`, for which the EC50 in [1] is above 1000 µM.

For the molecule `O=C(O)c1cc(O)cc(O)c1` [3,5-DIHYDROXYBENZOIC ACID], in series [1], the EC50 came out at 377 µM.

For `CP(=O)(O)c1cc(O)cc(O)c1`, the EC50 in [1] is above 1000 µM.

Turning to `O=C(O)c1cccc(O)c1` [3-HYDROXYBENZOIC ACID], the EC50 in series [1] stood at 184 µM.

With `O=C(O)c1cncc(O)c1`, in [1], the concentration giving a half-maximal response (EC50) was above 1000 µM.
